Reference: ChEMBL document CHEMBL1932987, “Straightforward palladium-mediated synthesis and biological evaluation of benzo[j]phenanthridine-7,12-diones as anti-tuberculosis agents” (Eur J Med Chem, 2012)
≈ marks a conversion by molar mass, not a printed value. Calls of active or inactive are those of the source. The calls are words filed in the database; no cut-off is given here.

Columns and labels:
[1] = system: Mycobacterium tuberculosis; assay: Antimycobacterial activity against Mycobacterium tuberculosis H37Rv expressing pSMT1 after 1 to 7 days by luminescent assay; assay type: functional
Method in brief: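 Luminescent M.tb. H37Rv carrying pSMT1 (luxAB, hsp60 promoter) in 7H9 + 10% FCS. Bacteria filtered, recovered 1 h at 37 °C, 5% CO2, added at 50,000 RLU/ml. Serial dilutions from 1 mM DMSO stocks, triplicate wells. Luminometry after 1, 3 and 7 days; MIC50 = 50% growth reduction.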

[2] = Cytotoxicity against human HepG2/C3A cells after 24 hrs by neutral red uptake assay; assay type: cell-based
Method in brief: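 C3A hepatocytes in DMEM + 10% FCS, 40,000 per well, recovered at 37 °C, 5% CO2. Exposed 24 h to final 10, 3, 1, 0.3, 0.1 µM from 1 mM DMSO stocks. Neutral red added for 3 h, extracted with ethanol/acetic acid, OD read at 530 nm with 620 nm reference. IC50 = 50% neutral red uptake.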

[3] = Selectivity index, ratio of IC50 for human HepG2/C3A cells to MIC50 for Mycobacterium tuberculosis H37Rv; assay type: functional
Method in brief: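 Selectivity index is the IC50 from the C3A neutral red uptake assay divided by the MIC50 against luminescent M.tb. H37Rv.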

Salmonella typhimurium = assay: Genotoxicity in Salmonella Typhimurium expressing episomal lux operon assessed as concentration required to cause toxicity in presence of S9 fraction; assay type: organism-based; details: salmonella enterica subsp. enterica serovar typhimurium
Method in brief: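 VITOTOX with genetically engineered Salmonella typhimurium strains, with or without S9 from aroclor-treated rat liver. Genotoxicity reported by a luxCDABE reporter under the RecN promoter. Tested at 10, 1 and 0.1 µM; lowest concentration showing cytotoxicity recorded.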

[4] = system: Mycobacterium tuberculosis; assay: Antimycobacterial activity against Mycobacterium tuberculosis H37Rv expressing pSMT1 after 1 to 7 days by BACTEC 460-TB assay; assay type: functional
Method in brief: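 Radiometric BACTEC 460-TB culture of M.tb. H37Rv in 7H9-based medium. Pre-culture grown to GI 300, then inoculated into a fresh vial with serial compound dilutions made at 40x final concentration from 1 mM DMSO stocks. GI (14C-palmitate to 14CO2) read daily against untreated inocula diluted 100-fold at inoculation. MIC99 taken as 99% inhibition. Each measurement done at least twice.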

[5] = Induction of DNA fragmentation in human HepG2/C3A cells at 0.1 uM after 24 hrs by alkaline comet assay (reference value: 3.69%); assay type: toxicity, cell-based
Method in brief: (§1)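 Alkaline comet assay on C3A cells, 100,000 per well, pre-incubated 24 h with compound at 3, 1, 0.3 or 0.1 µM. Cells embedded in agarose on slides, lysed 1 h, electrophoresed 20 min at 300 mA, neutralized, stained with gel red. % tail DNA measured by fluorescence microscopy; compared with negative control by Mann-Whitney U test.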

[6] = Induction of DNA fragmentation in human HepG2/C3A cells at 0.3 uM after 24 hrs by alkaline comet assay (reference value: 3.69%); assay type: toxicity, cell-based; method in brief: as §1
[7] = Induction of DNA fragmentation in human HepG2/C3A cells at 1 uM after 24 hrs by alkaline comet assay (reference value: 3.69%); assay type: toxicity, cell-based; method in brief: as §1
[8] = Induction of DNA fragmentation in human HepG2/C3A cells at 3 uM after 24 hrs by alkaline comet assay (reference value: 3.69%); assay type: toxicity, cell-based; method in brief: as §1
[9] = system: Mycobacterium tuberculosis; assay: Antimycobacterial activity against Mycobacterium tuberculosis H37Rv infected in mouse J774 cells assessed as reduction of parasite growth at 1 uM after 7 days by luminescence assay; assay type: functional; parameters: scale not given: the % may be the effect or the level left
Method in brief: (§2)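 Murine J774 macrophages, 100,000 per well, recovered overnight, then infected with luminescent M.tb. H37Rv (10^4 CFU, MOI 0.1) in DMEM with penicillin and Fungizone. Cells treated with compound at final 10, 3, 1, 0.3, 0.1 µM. Monolayers lysed after 1, 3 or 7 days; intracellular bacteria read by luminometry of lysate. Triplicate cultures, mean RLU.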

[10] = Cytotoxicity against mouse J774 cells assessed as viability at 1 uM after 7 days by neutral red uptake assay; assay type: cell-based; details: read-out: Activity
Method in brief: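 Uninfected J774 macrophages exposed to compound in parallel with the infection assay; viability read by neutral red uptake over the same exposure period.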

[11] = system: Mycobacterium tuberculosis; assay: Antimycobacterial activity against Mycobacterium tuberculosis H37Rv infected in mouse J774 cells assessed as reduction of parasite growth at 1 uM after 1 day by luminescence assay; assay type: functional; parameters: scale not given: the % may be the effect or the level left; method in brief: as §2
[12] = system: Mycobacterium tuberculosis; assay: Antimycobacterial activity against Mycobacterium tuberculosis H37Rv infected in mouse J774 cells assessed as reduction of parasite growth at 1 uM after 3 days by luminescence assay; assay type: functional; parameters: scale not given: the % may be the effect or the level left; method in brief: as §2
[13] = system: Mycobacterium tuberculosis; assay: Antimycobacterial activity against Mycobacterium tuberculosis H37Rv infected in mouse J774 cells assessed as reduction of parasite growth at 0.3 uM after 7 days by luminescence assay; assay type: functional, organism-based; method in brief: as §2

Compound | MIC50 [1] [µM] | IC50 [2] [nM] | Selectivity Index [3] | Activity (Salmonella typhimurium) [µM] | MIC99 [4] [µM] | Activity [5] [%] | Activity [6] [%] | Activity [7] [%] | Activity [8] [%] | Activity [9] [%] | viability at 168 h, 1 µM [10] [%] | Activity [11] [%] | Activity [12] [%] | Activity [13]
COc1ccc2ncc3c(c2c1)C(=O)c1ccccc1C3=O | 0.43 (≈ 0.124 µg/mL) | 950 | 2.22 | 10 | – | – | – | – | – | – | – | – | – | –
Cc1ccc2ncc3c(c2c1)C(=O)c1ccccc1C3=O | 0.88 (≈ 0.24 µg/mL) | 1480 | 1.69 | 10 | 1.53 (≈ 0.418 µg/mL) | – | – | – | – | – | – | – | – | –
O=C1c2ccccc2C(=O)c2c1cnc1ccc(Cl)cc21 | 1.03 (≈ 0.303 µg/mL) | 1560 | 1.5 | 1 | 1.35 (≈ 0.397 µg/mL) | – | – | – | – | – | – | – | – | –
O=C1c2ccccc2C(=O)c2c1cnc1ccc(F)cc21 | 0.74 (≈ 0.205 µg/mL) | 1090 | 1.46 | 1 | 1.38 (≈ 0.383 µg/mL) | – | – | – | – | – | – | – | – | –
COc1cccc2c3c(cnc12)C(=O)c1ccccc1C3=O | 1.66 (≈ 0.48 µg/mL) | 2400 | 1.45 | 10 | 2.74 (≈ 0.793 µg/mL) | – | – | – | – | – | – | – | – | –
NNC(=O)c1ccncc1 [ISONIAZID] | 0.54 (≈ 0.0741 µg/mL) | – | – | – | – | – | – | – | – | – | – | – | – | –
Cc1ccc2c3c(cnc2c1)C(=O)c1ccccc1C3=O | 0.21 (≈ 0.0574 µg/mL) | 3210 | 15.29 | 10 | 0.64 (≈ 0.175 µg/mL) | 3.47 | 2.52 | 2.15 | 3.31 | 83.5 | 92.9 | 47.6 | 74.2 | inactive
O=C1c2ccccc2C(=O)c2c1cnc1ccccc21 | 1.2 (≈ 0.311 µg/mL) | 1510 | 1.26 | 1 | 1.9 (≈ 0.493 µg/mL) | – | – | – | – | – | – | – | – | –
Cc1cccc2c3c(cnc12)C(=O)c1ccccc1C3=O | 3.68 (≈ 1.01 µg/mL) | 3960 | 1.08 | 10 | 4.3 (≈ 1.18 µg/mL) | – | – | – | – | – | – | – | – | –
